ChEMBL document CHEMBL1828531, “Pyrazol-3-propanoic acid derivatives as novel inhibitors of leukotriene biosynthesis in human neutrophils” (Eur J Med Chem, 2011)

Legend:
[1] = molecular target: T1, Polyunsaturated fatty acid 5-lipoxygenase (Homo sapiens, UniProt P09917); experiment: Inhibition of 5-Lipoxygenase in arachidonic acid-stimulated human neutrophils after 15 mins by HPLC analysis in presence of A23187
T1 sequence (P09917 whole entry): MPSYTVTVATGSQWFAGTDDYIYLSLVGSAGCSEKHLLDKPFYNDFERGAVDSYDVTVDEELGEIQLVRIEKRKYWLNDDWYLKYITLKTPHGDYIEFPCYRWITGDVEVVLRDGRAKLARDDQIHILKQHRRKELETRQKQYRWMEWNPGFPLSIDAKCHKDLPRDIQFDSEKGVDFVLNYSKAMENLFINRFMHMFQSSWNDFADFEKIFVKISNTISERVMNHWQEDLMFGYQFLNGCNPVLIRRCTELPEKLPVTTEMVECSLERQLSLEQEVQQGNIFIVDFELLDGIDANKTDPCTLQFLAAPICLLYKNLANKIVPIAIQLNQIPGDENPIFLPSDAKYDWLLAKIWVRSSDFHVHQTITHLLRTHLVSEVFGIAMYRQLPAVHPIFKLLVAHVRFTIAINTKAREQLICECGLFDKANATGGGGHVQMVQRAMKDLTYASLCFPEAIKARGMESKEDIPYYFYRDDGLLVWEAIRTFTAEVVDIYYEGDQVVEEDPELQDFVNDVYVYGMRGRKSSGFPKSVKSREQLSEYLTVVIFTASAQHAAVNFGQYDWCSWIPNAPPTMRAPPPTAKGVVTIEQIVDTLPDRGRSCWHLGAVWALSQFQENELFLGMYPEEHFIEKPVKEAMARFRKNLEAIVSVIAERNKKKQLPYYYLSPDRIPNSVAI
Procedure, shortened: (§1)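 Human neutrophils, 5 × 10^6/mL in PBS/glucose/1 mM CaCl2, preincubated 15 min at RT, then 2.5 µM A23187 plus 20 µM AA for 10 min at 37 °C. Methanol stop, PGB1 internal standard, HPLC of LTB4, its all-trans isomers and 5-H(p)ETE. Residual % versus 0.3% DMSO vehicle, mean ± SEM, n = 3–5. IC50 by linear interpolation from 4–5 concentrations.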

[2] = molecular target: T2, Polyunsaturated fatty acid 5-lipoxygenase (Homo sapiens) (UniProt P09917); experiment: Inhibition of recombinant human 5-Lipoxygenase expressed in Escherichia coli lysate assessed as residual activity at 10 uM after 10 mins by HPLC analysis
T2 sequence (whole entry): T1 sequence (P09917 whole entry)
Procedure, shortened: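 Human 5-LO expressed at 30 °C in E. coli MV1190 (pT3-5LO); lysate 40,000 g supernatant in PBS pH 7.4 with 1 mM EDTA. Preincubated with compound 10 min at 4 °C, warmed 30 s at 37 °C. Started with 2 mM CaCl2 plus 20 µM AA, 10 min at 37 °C. Methanol stop, HPLC. Residual % versus 0.3% DMSO vehicle, n = 3–5.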

[3] = molecular target: T2, Polyunsaturated fatty acid 5-lipoxygenase (Homo sapiens); experiment: Inhibition of 5-Lipoxygenase in arachidonic acid-stimulated human neutrophils assessed as residual activity at 10 uM after 15 mins by HPLC analysis in presence of A23187; procedure, shortened: as §1

Row | Compound | IC50 [1] | Activity [2] | Activity [3]
1 | CC(C)(C)c1ccc(CN2CCN(C(=O)CCc3cc(-c4ccc(F)cc4)n(-c4ccc(Cl)cc4)n3)CC2)cc1 | 2600 nM | 143% | 13.2%
2 | COc1ccc(-n2nc(CCC(=O)N3CCN(Cc4ccc(C(C)(C)C)cc4)CC3)cc2-c2ccc(F)cc2)nn1 | > 10000 nM | 69.2% | 50.1%
3 | CC(C)(C)c1ccc(CN2CCN(C(=O)CCc3cc(-c4ccc(C(F)(F)F)cc4)n(-c4ccc(Cl)nn4)n3)CC2)cc1 | 2900 nM | 88.9% | 17.4%
4 | O=C(CCc1cc(-c2ccc(F)cc2)n(-c2ccc(Cl)nn2)n1)Oc1ccc(-n2ccnc2)cc1 | – | 71.7% | 111%
5 | O=C(CCc1cc(-c2ccc(C(F)(F)F)cc2)n(-c2ccc(Cl)nn2)n1)Oc1ccc(C2CCCC2)cc1 | – | 92% | 77.2%
6 | COc1ccc(-n2nc(CCC(=O)N3CCN(Cc4ccc(C(C)(C)C)cc4)CC3)cc2-c2ccc(C)cc2)nn1 | 3300 nM | 86.1% | 27.1%
7 | CCS(=O)(=O)N1CCN(C(=O)CCc2cc(-c3ccc(C)cc3)n(-c3ccc(Cl)nn3)n2)CC1 | – | 93.6% | 96.3%
8 | CC(C)(C)c1ccc(OC(=O)CCc2cc(-c3ccc(F)cc3)n(-c3ccc(Cl)nn3)n2)cc1 | – | 92.7% | 67.3%
9 | O=C(CCc1cc(-c2ccc(C(F)(F)F)cc2)n(-c2ccc(Cl)nn2)n1)Oc1ccc(-n2cccc2)cc1 | – | 90.8% | 94.1%
10 | Cc1ccc(-c2cc(CCC(=O)N3CCN(Cc4ccc(C(C)(C)C)cc4)CC3)nn2-c2ccc(Cl)nn2)cc1 | 2800 nM | 107% | 14.6%
11 | COc1ccc(-n2nc(CCC(=O)N3CCN(Cc4ccc(C(C)(C)C)cc4)CC3)cc2-c2ccc(C(F)(F)F)cc2)nn1 | 8000 nM | 56.1% | 36.2%
12 | CC(C)(C)c1ccc(CN2CCN(C(=O)CCc3cc(-c4ccc(F)cc4)n(-c4ccc5ccccc5n4)n3)CC2)cc1 | 2800 nM | 114% | 10.4%
13 | O=C(CCc1cc(-c2ccc(F)cc2)n(-c2ccc(Cl)nn2)n1)Oc1ccc(-c2ccsc2)cc1 | – | 83.4% | 90.8%
14 | CC(C)(C)c1ccc(CN2CCN(C(=O)CCc3cc(-c4ccc(C(F)(F)F)cc4)n(-c4ccc5ccccc5n4)n3)CC2)cc1 | 3000 nM | 87.3% | 44.5%
15 | COc1ccc(NC(=O)CCc2cc(-c3ccc(F)cc3)n(-c3ccc(Cl)nn3)n2)cc1 | – | 91.6% | 88.3%
16 | Cc1ccc(-c2cc(CCC(=O)Nc3ccc(N4CCOCC4)nc3)nn2-c2ccc(Cl)nn2)cc1 | – | 90% | 106%
17 | CC(C)(C)c1ccc(CN2CCN(C(=O)CCc3cc(-c4ccc(C(F)(F)F)cc4)n(-c4ccc(Cl)cc4)n3)CC2)cc1 | 8000 nM | 138% | 43.9%
18 | NC(=O)C1CCN(C(=O)CCc2cc(-c3ccc(C(F)(F)F)cc3)n(-c3ccc(Cl)nn3)n2)CC1 | – | 103% | 104%
19 | O=C(CCc1cc(-c2ccc(C(F)(F)F)cc2)n(-c2ccc(Cl)nn2)n1)N1CCN(C(=O)c2ccco2)CC1 | – | 126% | 81.8%
20 | CC(C)(C)c1ccc(CN2CCN(C(=O)CCc3cc(-c4ccc(C(F)(F)F)cc4)n(-c4ccccc4)n3)CC2)cc1 | 2900 nM | 109% | 12.7%
21 | O=C(CCc1cc(-c2ccc(F)cc2)n(-c2ccc(Cl)nn2)n1)N1CCN(C(=O)C2CCCO2)CC1 (stereo unspecified) | – | 90.8% | 95%
22 | Cc1ccc(-c2cc(CCC(=O)Oc3ccc(OC(F)(F)F)cc3)nn2-c2ccc(Cl)nn2)cc1 | – | 116% | 70.5%
23 | CC(C)(C)c1ccc(CN2CCN(C(=O)CCc3cc(-c4ccc(F)cc4)n(-c4ccccc4)n3)CC2)cc1 | 2500 nM | 78.5% | 3.7%
24 | CCCCCCCOc1ccc(OC(=O)CCc2cc(-c3ccc(F)cc3)n(-c3ccc(Cl)nn3)n2)cc1 | – | 86.5% | 90.1%
25 | Cc1ccc(-c2cc(CCC(=O)N3CCN(Cc4ccc(C(C)(C)C)cc4)CC3)nn2-c2ccc(Cl)cc2)cc1 | 2900 nM | 111% | 27.7%
26 | Cc1ccc(-c2cc(CCC(=O)N3CCN(CC4CCCO4)CC3)nn2-c2ccc(Cl)nn2)cc1 (stereo unspecified) | – | 106% | 86%
27 | Cc1ccc(-c2cc(CCC(=O)Oc3ccc(Oc4ccc(C(F)(F)F)cc4)cc3)nn2-c2ccc(Cl)nn2)cc1 | – | 95% | 86.5%
